Data published in PubChem BioAssay AID624070 (Broad Institute, 2012).
Inconclusive results are not listed.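 The calls were made as follows: active = fitted curve crosses -35% change at a dose up to twice the top valid dose; inconclusive = flat fit showing 30 to 70% drop, or poor fit; inactive = the rest, including rises or flat curves.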

Assay: P. aeruginosa growth delay under iron chelation, dose response, whole organism, absorbance 405 nm, EDDHA, dry powder, set 5 (AID 624070)
Conditions: P. aeruginosa ATCC 15692 + EDDHA, A405, 24-30 h; series mostly up to 120 µM; activity change, negative = inhibition: at the top concentration
Outline: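 material = Pseudomonas aeruginosa strain ATCC 15692, whole bacterial cells | quantity = final OD600 0.0000005 bacteria | medium = succinate M9 minimal growth medium, pH 7.0 | probe or stimulus = iron chelator EDDHA at 2 µM final | incubation = bacterial growth with compound for 24–30 h at 37 °C | signal = absorbance at 405 nm reflecting pyoverdine production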

Activity change, negative = inhibition, inactive:
COCCNC(C#N)c1ccc(Cl)cc1 (stereo not drawn) -5.05%
N#CC1c2ccc(Cl)cc2CCc2cccnc21 (stereo not drawn) -18.7%
Clc1ccc(C(c2cccc(Cl)n2)c2nn[nH]n2)cc1 (stereo not drawn) 0.409%
CCCCC(C#N)c1ccc(F)cc1 (stereo not drawn) -7.51%
CCCCC(C#N)c1ccc(F)cn1 (stereo not drawn) -1%
COCCOCCC(C#N)c1ccc(F)cc1 (stereo not drawn) -20.3%
CCCCC(C#N)c1ccccn1 (stereo not drawn) -2.51%
N#CC(c1ccc(F)cc1)c1cccc(Cl)n1 (stereo not drawn) -11%
COCCOCCC(C#N)c1ccc(Cl)cc1 (stereo not drawn) -0.54%
COCCC(C#N)c1ccc(F)cc1 (stereo not drawn) -34.9%
N#Cc1cccc(C(C#N)c2ccc(F)cc2)n1 (stereo not drawn) -55.9% [at 42 µM]
CCCCC(C#N)c1ccc(Cl)cn1 (stereo not drawn) -3.36%
COCCC(C#N)c1ccc(Cl)cc1 (stereo not drawn) -9.4%
CN(C)CCCC(C#N)c1ccc(Cl)cc1 (stereo not drawn) -9.81%
N#CC(c1ccc(C(F)(F)F)c(Cl)n1)c1ccccc1OC(F)(F)F (stereo not drawn) -11.5%
N#CC(c1ccc(Cl)cc1)N1CCCC1 (stereo not drawn) -32.5%
CCCCC(C#N)c1ccc(Cl)cc1 (stereo not drawn) -27.5%
N#CC(c1ccc(Cl)cc1)c1ccccn1 (stereo not drawn) -20.5%
